According to the EternaBench riboswitch data:

Tests used:
MS2 coat protein [1] = assay: apparent Kd, MS2 coat protein; higher = weaker binding; RNA-MaP array
Method in brief: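 Binding of fluorescently labeled MS2 coat protein, at 1.5 nM to 3 μM and room temperature, was measured with or without input ligand on designed RNAs transcribed on an Illumina sequencing chip from sequenced DNA templates. Apparent Kd was defined as the median of per-cluster binding-curve fits. No design measured on fewer than 10 clusters was kept.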

MS2 coat protein [2] = assay: apparent Kd, MS2 coat protein; higher = weaker binding; RNA-MaP array; FMN 200 µM where present
Method in brief: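 Green signal from SNAP-549-labelled MS2 coat protein was normalised to red-channel RNA signal and to the median Fmax of control clusters. The protein was titrated from 0.7 or 1.5 nM, doubling to 3 µM, without and then with constant ligand, over designs transcribed by stalled E. coli RNA polymerase on Illumina sequencing-chip clusters, in 100 mM Tris-HCl pH 7.5, 80 mM KCl, 4 mM MgCl2, BSA, DTT, yeast tRNA and Tween-20. The apparent Kd is the median of filtered per-cluster binding-curve fits.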

[3] = designed as: ON switch for flavin mononucleotide, no ligand
[4] = ligand present: flavin mononucleotide, designed as: ON switch for flavin mononucleotide
[5] = designed as: OFF switch for flavin mononucleotide, no ligand
[6] = ligand present: flavin mononucleotide, designed as: OFF switch for flavin mononucleotide
[7] = designed as: OFF switch for theophylline, no ligand
[8] = ligand present: theophylline, designed as: OFF switch for theophylline

| Sequence | apparent Kd (MS2 coat protein [1]; [3]) [nM] | apparent Kd (MS2 coat protein [1]; [4]) [nM] | apparent Kd (MS2 coat protein [1]; [5]) [nM] | apparent Kd (MS2 coat protein [1]; [6]) [nM] | also measured |
| --- | --- | --- | --- | --- | --- |
| AAGCUACAUGAGGAUCACCCAUGUCUCACGUCACUAGGAUAUCUGAAGGUGACGAAGUUCAGAGAAGGAGUGCAUC | 97.2 | 83.2 | – | – | – |
| CCACGCUCAGUUAGGAUAUGAUCCAUUACCAGUGAUCAGAAGGAACAUGAGGAUCACCCAUGUACAGUACGAGA | – | – | 9.62 | 14.2 | – |
| UCGGACGGAGGAUAUACUAUGACUCCCACGGCAUGUUACGCACAUGAGGAUCACCCAUGUAGAAGGCCGCCUAA | – | – | 4.27 | 7.41 | – |
| CUUAACAAAGGAUAUACACAAAUGAUUAAGGUGCCGGGAAAACAUGAGGAUCACCCAUGUAGAAGGUUGUAACA | – | – | 8.1 | 7.75 | – |
| AACAUGAGGAUCACCCAUGUCGGGUAUAGGAAUGUGUGUCUGCAGGAUAUGCCUUGCAUUGCAUAGCAGAAGGGCACGGCUCAG | – | – | 125 | 64.2 | – |
| UUUACCGACACAGAUCACUAAAACCUUGAUACCAGUCCCAGUGGCGACCCUUGGCAGCAAUAUACAUGAGGAUCACCCAUGUGCA | – | – | – | – | apparent Kd (MS2 coat protein [1]; [7]): 14.7 nM; apparent Kd (MS2 coat protein [1]; [8]): 16.7 nM |
| GAACAACAUGAGGAUCACCCAUGUGACAGCCGUCAAGGAUAUUCCGGGAAAGGAGGUCCGGAAGAAGGUGAUCGUA | 265 | 341 | – | – | – |
| CGGCAACUGUAGAAGGAGCAUCCCACAUCUAAGCUAGGAUAUACGUAAUGUAUGUACAUGAGGAUCACCCAUGUGUGCACCAGG | – | – | 26.4 | 24.2 | – |
| AGCGAAUAAGGAUAUACGUGAAAAGCACUUAGAGUUGGAUCACAUGAGGAUCACCCAUGUAGAAGGUAUGACGA | – | – | 18.6 | 15.7 | – |
| GACGUGGAGUCAGGAUAUCGACGACAUUCUUAGCGAGAAGGGACCUAGCUUAGAUCAACAUGAGGAUCACCCAUGUCGAGUUUC | – | – | 21.7 | 20.4 | – |
| GCGUUUGCCAAAGGAUAUCAACAUGUGUUGCUUGCAUUCCUAUACAUGAGGAUCACCCAUGUGGCUGAGAAGGUUGAACACUGG | 18.2 | 14.1 | – | – | – |
| AAGGUGCACGCUCAGGAUAUAUUCCAGGUUACAUGAGGAUCACCCAUGUAGGGUUGAAGAAGGACAUAGAAGGGAGCCUACUUGGC | 32.6 | 21.6 | – | – | – |
| CUCCUGGCAGGAUAUACAUGAGGAUCACCCAUGUUCCGAGCGUCCCAAACGACACGGUGUAGAAGGGCCAAGAU | – | – | 12.8 | 17.3 | – |
| AAAGCCUUUCUAGGAUAUCAAUACAGUCGUGGUUGAGAAGGAGAAACUGCGUUCUAGACAUGAGGAUCACCCAUGUCCUCAAUG | 98.6 | 71.9 | – | – | – |
| CCGCGCACUGGAGGAUAUAAUCGAACAUGAGGAUCACCCAUGUUAGACGUGGUACGAGCGUUCCAUUAGAAGGCCACUCUGCGU | – | – | 27.1 | 52.8 | – |
| ACCACAGAGUAGAAGGUCCGACACGGCUCGUCGGAAGGAUAUACAUAUUGUUAGAGAUGGGAACAUGAGGAUCACCCAUGUGUC | 16.2 | 9.9 | – | – | – |
| AUAGAAAAUGUAAGGAUAUAUCGAAACAAUAAACGAAAGAAGGAACAUGAGGAUCACCCAUGUAAAGUAAUAAA | – | – | 10.3 | 9.25 | – |
| UAUCACUGGCAGAAGGUUCUCGGAAGCGAUGGUACUCUAUACAUGAGGAUCACCCAUGUCUACGGAAAGGAUAUGCCAUUGCGA | – | – | 70 | 176 | – |
| AUCUAGUGCCUCAAGGAUAUGCACAGAGAGACAUGAGGAUCACCCAUGUAACAAGCAUGCUCAACGCAGAAGGUGACACUUAAGAU | 39.2 | 12.7 | – | – | – |
| UUACAGUCAGGAUAUUGAGUCACCCACAUGAGGAUCACCCAUGUACCUCGAAAACUGGAGCAAGAAGGGACUGCUG | – | – | 18.9 | 26.4 | – |
| UUCCCUGCUUAGGAUAUCUAGACAAGACGGUCAAGAGAAGGAAGUACAUGAGGAUCACCCAUGUUUAGCAUGAA | – | – | 10.5 | 14.2 | – |
| GCUGUAGAAGGAUAUCACAGGAUGGACAUGAGGAUCACCCAUGUUCUUUACUCCGCACCUUGAGAAGGUCUAAGUC | – | – | 6.27 | 5.88 | – |
| AGACAUGAGGAUCACCCAUGUGAAGUGGAUACCAGCCGCAGCGAUGGCCCUUGGCAGCCAGCUUUGUGUCGAUACAUCCGCACUU | – | – | – | – | apparent Kd (MS2 coat protein [1]; [7]): 15.9 nM; apparent Kd (MS2 coat protein [1]; [8]): 25.8 nM |

| Sequence | apparent Kd (MS2 coat protein [1]; [3]) [nM] | apparent Kd (MS2 coat protein [1]; [4]) [nM] | apparent Kd (MS2 coat protein [1]; [5]) [nM] | apparent Kd (MS2 coat protein [1]; [6]) [nM] | also measured |
| --- | --- | --- | --- | --- | --- |
| CGGGCCAUCUAAGGAUAUUUGCCGGCCCGAAGACAUGAGGAUCACCCAUGUGUGAACGGAUGUCGAAAGAAGGUAGACCUGGUC | 300 | 206 | – | – | – |
| GCGUGGCACUGCAUACACACAUGAGGAUCACCCAUGUAUAGUAGAAGGUUCUUCAGCGGGAACAGAAAGGAUAUACUGAUAGAU | 7.74 | 7.42 | – | – | – |
| UUUUCUGAGGAGAAGGACGACCACAAACAUGAGGAUCACCCAUGUCUUACUAUCUGACCGCCAUCGUAGGAUAUCCCGAGGGAG | 11.2 | 10.2 | – | – | – |
| UAGCAAUUACAUGAGGAUCACCCAUGUCUAUCGCAGAACAAGCAGGAUAUAGUGACACGACUCCGCUAGAAGGGCUCCUCUGUU | 62.4 | 55.3 | – | – | – |
| GCUAGUUCACAGAAGGCGUCCGUGGGUGGCGCCUUACAUGAGGAUCACCCAUGUCAACCGUGCGACGAGGAUAUGUCAAUCGCA | – | – | 22.5 | 21.6 | – |
| GGAAGUAGAUGUCAGGAUAUCAAAAGCAUAACAUGAGGAUCACCCAUGUCCAAAAGGCAGAGAAUUGAGAAGGGACGUAGGUUACA | 42.2 | 14.4 | – | – | – |
| CGUGGCAAUCAAGGAUAUCACUUCUAGAUACCGUGAGAAGGUGAGCGUCUCUGCAAAGAGCGGGACAUGAGGAUCACCCAUGUA | 255 | 162 | – | – | – |
| UCAUGGUCAGGAUAUACGAUUAGACAUGGCUUCGAUAAGUCGUAGAAGGGACAUGAGGAUCACCCAUGUAGCAA | – | – | 109 | 33.5 | – |
| GUCUGAUGACAUGAGGAUCACCCAUGUUGUAGGGUUACCUUCAGAAGGGCGAACUCGUAUAGAGCGCAGGAUAUGAAUCAAAGA | 29.5 | 11.9 | – | – | – |
| GGAUCACAUGAGGAUCACCCAUGUAAAGACGAUACAGGAUAUGACAGAACACGCAUCGUUUCAGAAGGGUAUAGUG | 66.9 | 47.6 | – | – | – |
| CACGGCAUUGAGAAGGGAGUGACAUGGAACUGCUCAGGAUAUCAACACACAUUGUUAAAGAAAACAUGAGGAUCACCCAUGUUC | 11.2 | 9.28 | – | – | – |
| GAAUCAUGACAGAAGGCACGGAAUACCCGGCUGUGAGGAUAUGUUUGAAAACAGACAUGAGGAUCACCCAUGUCCGAAGUGUCU | – | – | 301 | 555 | – |
| UGGUCACAUGAGGAUCACCCAUGUAAGGAUAUCCGCGCCAUAGAGGAAAAGACGGUAUGGAGAAGGUACAGCUU | – | – | 29.9 | 26.9 | – |
| GAAUGCCUGUCGAUGCUCGACAUGAGGAUCACCCAUGUAUAGCAGGAUAUGCAGAACUGACUCGUGCAGAAGGGCUAUACCUAA | – | – | – | – | apparent Kd (MS2 coat protein [2]; [5]): 18.8 nM; apparent Kd (MS2 coat protein [2]; [6]): 47.7 nM |
| GUACUGUAGUGAGGAUAUACGAGAUCGAUAGAUCGGCGAUCCAAUAAUACAUGAGGAUCACCCAUGUAGAAGGCACUUCAGUAC | – | – | – | – | apparent Kd (MS2 coat protein [2]; [5]): 7.07 nM; apparent Kd (MS2 coat protein [2]; [6]): 99 nM |
| GGGUACAUCGGAGGAUAUCAUGUAGAUACAUGAGGAUCACCCAUGUCGAUGGAGACAUCGGAGAUUGAGAAGGCCGAUGUACCG | – | – | – | – | apparent Kd (MS2 coat protein [2]; [3]): 272 nM; apparent Kd (MS2 coat protein [2]; [4]): 10.1 nM |
| GCCAGCUAUGUAGGAUAUGCGCGGCGAGCCUGUGCAGAAGGACAUGAGGAUCACCCAUGUGUUGCGGUCUGAGUACUGAUCGCC | – | – | – | – | apparent Kd (MS2 coat protein [2]; [5]): 36.1 nM; apparent Kd (MS2 coat protein [2]; [6]): 160 nM |
| UUUAGUAUCUAGGAUAUCUAGUACAUAGUAUCUAGAGAAGGAGAUACAUGAGGAUCACCCAUGUUCUGUGUUCU | – | – | – | – | apparent Kd (MS2 coat protein [2]; [5]): 23.4 nM; apparent Kd (MS2 coat protein [2]; [6]): 58.4 nM |
| CCUCUACAUGAGGAUCACCCAUGUGAGGAUAUAAGAUUGCGAAUUCCGCACUACGGUCUUAGAAGGCGCGUGGA | – | – | – | – | apparent Kd (MS2 coat protein [2]; [5]): 16.4 nM; apparent Kd (MS2 coat protein [2]; [6]): 30.5 nM |
| UAAGCGAUACAGAAGGGAAACAUGAGGAUCAGCCGCGACAUGAGGAUCACCCAUGUUUACUUAUUUCAGGAUAUGUACAGUAGC | – | – | – | – | apparent Kd (MS2 coat protein [2]; [3]): 612 nM; apparent Kd (MS2 coat protein [2]; [4]): 272 nM |
| CACUCACAUGAGGAUCACCCAUGUCCUAGGAGGUCAGGAUAUAGCUCGGAUGCGUUGAGGCUAGAAGGGACAGGUU | – | – | – | – | apparent Kd (MS2 coat protein [2]; [3]): 79.5 nM; apparent Kd (MS2 coat protein [2]; [4]): 88.6 nM |
| ACAUGGAAUACAGGAUAUGUAAGUUUUAAGUAGAUUGGUUAUUACUUUACUACAGAAGGGUAAUACAUGAGGAUCACCCAUGUA | – | – | – | – | apparent Kd (MS2 coat protein [2]; [3]): 16.9 nM; apparent Kd (MS2 coat protein [2]; [4]): 12.2 nM |
| UCCUGACCGAGAGGUAGGAGUGGUAGAAGGCGACCGGUGCCAGAUGACAUGAGGAUCACCCAUGUCGAGGAUAUACCACAGAAU | – | – | – | – | apparent Kd (MS2 coat protein [2]; [5]): 7.45 nM; apparent Kd (MS2 coat protein [2]; [6]): 14.1 nM |
